Variants at the floor of the assay were thinned out.
B1: tRNA (parent)
chain: GUUCCGUUGGCGUAAUGGUAACGCGUCUCCCUCCUAAGGAGAAGACUGCGGGUUCGAGUCCCGUACGGAACG

Variants of: B1
Test: yeast fitness relative to wild type (ratio to wild type); higher = fitter; tRNA-Arg(CCU), competitive growth, 37 C, YPD
Method in brief: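 Gene amplicons from the start population and from each of six end populations were read by 100-nucleotide paired-end sequencing. Those end populations came from pooled Saccharomyces cerevisiae strains carrying tRNA-Arg(CCU) gene variants at the native locus, competed in YPD at 37°C for 24 hours. Fitness relative to wild type was worked out from changes in genotype frequencies. Genotypes needed ≥ 100 starting reads, and estimates < 0.5 were set to 0.5.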

Variant | yeast fitness
U16G C22U A37U G50C | ≤ 0.5
U16G U54C | 0.704
U16C G58A | 0.87
U16C G25C U26C C34U U64G | 0.528
U16C G52A | 0.713
G17A A42U A57U C61G | 0.591
U16C C22U G63A | 0.545
G17A A21G | 0.765
U16C C30U C62U | 0.645
U16C C49U A69U | 0.555
U16C A43C U54A | ≤ 0.5
U16G G23A A40C C66U | ≤ 0.5
U16G C22G A70G | 0.767
U16G C30U | 0.777
U16G A57G C62G | ≤ 0.5
U16G A65G | 0.904
U16G A65C | 0.932
U16G C22G C34G G50C A69U | 0.528
U16C G17A | 0.797
U16C G17C | 0.665
G17A A36U C49U C62U | ≤ 0.5
U16C C31A G56A A65G C66A G68C | ≤ 0.5
U16C C33U A36C C49G | ≤ 0.5
U16G A43U G50C G67A | ≤ 0.5

Variant | yeast fitness
U16C U26C A36C U64A A70C | ≤ 0.5
U16C G41C C46A | 0.721
U16C C55U G67A | 0.528
U16C U28A | 0.827
U16C C22A U53C C66G A69U | ≤ 0.5
U16C C60U | 0.79
U16G C24G U59A | ≤ 0.5
U16C C34A G39C G52A G58A | ≤ 0.5
U16C C22U | 0.741
U16C C22G | 0.968
U16C C31A | 0.906
U16C C31U | 0.953
U16G G18A A21U A40C G58C A65C C66G | ≤ 0.5
U16C G18U C24U A45C C46G | ≤ 0.5
U16C A43U G48C C60G | ≤ 0.5
U16G G39A A45C C61A | 0.617
U16G A42U C62A A70C | ≤ 0.5
U16G C46G | 1.06
U16G C46A | 0.754
U16G A37G A45C C61G A69C | ≤ 0.5
U16C C33U | 0.686
U16G A69C | 1.04
U16C C33G C49A C55G G56C | ≤ 0.5
G17A A42C | 0.645

Variant | yeast fitness
U16C G17C C24U | 0.559
U16C C27U U64G | 0.536
U16G G23C G48A C61A C66U | 0.54
U16C C22G C46G C49U A69U | 0.55
U16C C22G U53A | 0.544
G17A A20G C31U U35C A57G | 0.573
U16G U35A G51C C61U | ≤ 0.5
U16G A42C U47C | 0.676
U16C C22U A37U | 0.576
U16C C22U C24U C29U C60U | 0.551
U16C U28G C30G A40C A42U | ≤ 0.5
G17A A42U C55U C62A | ≤ 0.5
U16G C49U C60A C61A | ≤ 0.5
U16C A65C | 0.955
U16C A65U | 0.965
U16C A65G | 0.95
G17A A40G | 0.722
U16C A42G G58A | 0.52
U16G G68U | 0.853
U16C G17A C27U C34G G38C A43G C62A | ≤ 0.5
U16G C22G C46G | 0.657
G17A A21C C29G | 0.626
G17A A40U G48A | ≤ 0.5
U16C A70C | 1.1

Variant | yeast fitness
U16C A70G | 0.945
U16G U47A | 0.781
U16C C66A | 0.711
U16G G44C C62U | 0.566
U16G G44C C62A | 0.875
U16C C34A A37G U59A | ≤ 0.5
U16G A57G | 0.805
U16C U19A U26A | 0.648
U16C G25C U47A A65G | ≤ 0.5
U16G C24G U26A G50A | 0.581
U16G U35A A45C G52A | ≤ 0.5
U16G G63C | 0.694
U16C U19C A21C G23C C49G G52A | ≤ 0.5
U16G G44C G68A A69U | 0.609
G17A A20C C49G | ≤ 0.5
U16G C24U C49G G63C | ≤ 0.5
U16G C31G C66U | 0.586
U16C A40U U47A | 0.532
U16C U26C C33U G63C | ≤ 0.5
U16C U47C U64G | ≤ 0.5
U16C C29A C55G | 0.573
U16G A37G | 0.673
U16G A37U | 0.618
U16C C33G G51A C55A | ≤ 0.5

Variant | yeast fitness
U16G U26G A36G G67U G68C | ≤ 0.5
G17A A37C U54A C55A C66G | ≤ 0.5
U16G U26A C34U C62A | ≤ 0.5
U16G C49G | 0.636
U16G C49U | 0.916
U16G C60U | 0.772
U16C C33A A40C | ≤ 0.5
U16G C34U A57G A69C | ≤ 0.5
U16G U28A A42G | 0.665
U16C C30U C34G G39A | ≤ 0.5
U16C C24G | 0.64
U16C G18A C24G A57C | ≤ 0.5
U16G U28C G51A C55G | ≤ 0.5
U16C A42U G63C | ≤ 0.5
U16G C34U C46G U59A | ≤ 0.5
G17A A37U G38A | ≤ 0.5
U16C C31U C33A C34G U35A G52A | ≤ 0.5
G17A A20G A42U | 0.644
U16C C55U | 0.831
U16C U54C | 0.723
U16C A69C | 0.889
U16C C24G U32A A69C | ≤ 0.5
G17A A37C G52C G56C C60A U64A | ≤ 0.5
G17A A36C A37U A43C C46U C49G G50A | 0.59

Variant | yeast fitness
U16G A45G C66U | 0.771
U16C C33U A36C | 0.589
U16C C46A G56A | 0.769
U16G A36G A45G | 0.745
U16G U47A G52A | ≤ 0.5
G17A A20G C34A A40G C66U | ≤ 0.5
G17A A21G G23A C27G A37U G44A C49U | ≤ 0.5
U16C G48A | 0.996
U16C C62G | 0.717
U16G C22G A43G C46G G56C A69G | ≤ 0.5
U16G C31A | 0.985
U16C C49G | 0.909
U16C C49U | 0.867
U16G A45U G50A C66U | ≤ 0.5
U16G A43C | 0.919
G17A A37G A43C | ≤ 0.5
U16G A70G | 1.03
U16G A70C | 0.911
U16C C22U C24U C29U | ≤ 0.5
U16G U59C C60G | ≤ 0.5
U16C C49A G63A | ≤ 0.5
U16C A43C | 1.01
U16C U35A C61A A70U | 0.532
G17A A21C U32C | ≤ 0.5

Variant | yeast fitness
U16C C31G A36U C60G | 0.694
U16C C29U | 0.738
U16C C29A | 0.629
U16C C27A | 0.963
U16C C27U | 1.02
U16C C46G | 0.979
U16C C46A | 1.02
U16C U26A C46U G56A C61G G67A | ≤ 0.5
G17A A21U C34G G38C G56C | ≤ 0.5
U16C C22G C62U | 0.716
U16G C55U | 0.817
U16G C55G | 0.544
U16G G39A A45C G67A | ≤ 0.5
U16C G23C C29G A43U G50A A65C | ≤ 0.5
U16C C49U A70G | 0.581
U16C C49U A70U | 0.745
U16C U19C A65G | 1.05
U16C A45C C60G | ≤ 0.5
U16C C33U G63C | 0.508
G17A A21C C31U | ≤ 0.5
U16C A43U G51C A57C C60G G67A | ≤ 0.5
U16C A42U | 0.969
U16C A42C | 0.93

From the RNAGym collection of RNA variant scans (doi:10.1126/science.aae0568)
